This note sets out measurements from the array DNA melting data of Ke et al. (doi:10.1101/2024.01.08.574731).

A short description of series [1]: melting temperature; fluorescence melt of hairpins on a sequencing array, two-state fit, raised by 9.35 °C to match UV melts. The conditions noted are these: sodium 0.088 M. The essentials: (§1)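 Melting temperature and folding enthalpy were obtained by bootstrapped two-state fitting. Fits used Cy3 fluorescence of library hairpins with annealed Cy3 and quencher oligos on a sequenced MiSeq flow cell, imaged in 50 mM Na-HEPES pH 8.0, 25 mM NaCl in 2.5 °C steps up to 60 °C and normalised to pre-quench Cy3 and control constructs. Four replicates were combined by inverse-variance weighting, and fitted temperatures were raised by 9.35 °C to match UV melts.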

Series [2] is described as follows: folding enthalpy; higher = less favourable; fluorescence melt of hairpins on a sequencing array, two-state fit. The note with it: sodium 0.088 M. The essentials:
as §1

Turning to GCGGGAGCGAAAGCTCGC (((..(((....)))))), the Tm in series [1] amounted to 55.8 °C. Besides, in series [2], the folding enthalpy was -10.9 kcal/mol.

In the case of GCGGGCGAAAGCCCCCGC ((((((....)))..))), the Tm in series [1] amounted to 52.1 °C. The folding enthalpy in series [2] is -11.2 kcal/mol.

Turning to GCGGGCGAAAGCCTCCGC ((((((....)))..))), the Tm in series [1] came to 53.3 °C. The folding enthalpy in series [2] was -25.8 kcal/mol.

In the case of GCGGGCGCGAAAGCGCGC (((..(((....)))))), the Tm in series [1] came to 63 °C. The folding enthalpy in series [2] was -7.24 kcal/mol.

Regarding GCGGGGCGAAAGCATCGC (((..((....))..))), in series [1], the Tm turned out to be 65.2 °C. Besides, in series [2], the folding enthalpy is -33.1 kcal/mol.

As for GCGGGGCGAAAGCCATGC ((..(((....)))..)), the Tm in series [1] turned out to be 62.4 °C. The folding enthalpy in series [2] is -27.7 kcal/mol.

Turning to GCGGGGCGAAAGCCGGGC ((..(((....)))..)), in series [1], the Tm was 56 °C. Besides, the folding enthalpy in series [2] is -14.8 kcal/mol.

As for GCGGGGCGAAAGCGCTGC ((.(.((....)).).)), the Tm in series [1] was 66.4 °C. In addition, the folding enthalpy in series [2] was -35.9 kcal/mol.

As to GCGGGGTCCCGC ((((....)))), in series [1], the Tm is 65.1 °C. For the same sequence, in series [2], the folding enthalpy was -29.3 kcal/mol.

GCGGGTACCCGC ((((....)))): in series [1], the Tm was 67.7 °C. Further, the folding enthalpy in series [2] is -34.1 kcal/mol.

In the case of GCGGGTACGAAAGTACGC (((..(((....)))))), in series [1], the Tm was found to be 51.5 °C. Also, the folding enthalpy in series [2] is -13.8 kcal/mol.

For GCGGGTAGCCGC ((((....)))), in series [1], the Tm was determined as 64 °C. In addition, the folding enthalpy in series [2] was -24.2 kcal/mol.

Regarding GCGGGTCCCCGC ((((....)))), the Tm in series [1] came out at 66.8 °C. Further, the folding enthalpy in series [2] is -23.5 kcal/mol.

GCGGGTCTCCGC ((((....)))): the Tm in series [1] came to 67.7 °C. In series [2], the folding enthalpy was -22.9 kcal/mol.

As for GCGGGTTCCCGC ((((....)))), the Tm in series [1] amounted to 67.3 °C. Further, the folding enthalpy in series [2] was -23.3 kcal/mol.

Take GCGGGTTGCCGC ((((....)))): the Tm in series [1] came out at 57.2 °C. The folding enthalpy in series [2] was -19.8 kcal/mol.

GCGGTAAACCGC ((((....)))): the Tm in series [1] turned out to be 56 °C. For the same sequence, in series [2], the folding enthalpy is -26.2 kcal/mol.

Consider GCGGTAACGAAAGTTCGC (((..(((....)))))), for which, in series [1], the Tm is 47.4 °C. Besides, the folding enthalpy in series [2] was -26.7 kcal/mol.

As to GCGGTAGACCGC ((((....)))), in series [1], the Tm worked out at 60.8 °C. In addition, the folding enthalpy in series [2] is -25.7 kcal/mol.

Regarding GCGGTAGGAAACTACCAC (.(((((....))))).), the Tm in series [1] is 44.1 °C. Besides, in series [2], the folding enthalpy was -15.6 kcal/mol.

Turning to GCGGTATCCCGC ((((....)))), the Tm in series [1] worked out at 53.5 °C. Further, the folding enthalpy in series [2] was -30.5 kcal/mol.

Take GCGGTCCCCGC ((((...)))): the Tm in series [1] is 67.5 °C. For the same sequence, in series [2], the folding enthalpy is -18 kcal/mol.

Regarding GCGGTCCGCCGC ((((....)))), the Tm in series [1] was determined as 63.6 °C. The folding enthalpy in series [2] is -19.7 kcal/mol.

Turning to GCGGTCGAAAGACACCGC ((((((....)))..))), the Tm in series [1] is 53.3 °C. The folding enthalpy in series [2] is -24.4 kcal/mol.

With GCGGTCGAAAGACAGCGC ((((((....)))..))), in series [1], the Tm is 69.2 °C. In addition, the folding enthalpy in series [2] is -27.7 kcal/mol.

As to GCGGTCGAAAGACTACGC ((((((....)))..))), in series [1], the Tm came to 54.3 °C. Also, the folding enthalpy in series [2] is -25.1 kcal/mol.

In the case of GCGGTCGCCCGC ((((....)))), the Tm in series [1] was found to be 56.7 °C. For the same sequence, the folding enthalpy in series [2] is -18.6 kcal/mol.

With GCGGTCGGAAACGATCGC (((.(((....))).))), the Tm in series [1] is 67.3 °C. For the same sequence, the folding enthalpy in series [2] is -34.8 kcal/mol.

As for GCGGTCTTCCGC ((((....)))), the Tm in series [1] was determined as 59.1 °C. Further, in series [2], the folding enthalpy was -23.6 kcal/mol.

GCGGTGCCCCGC ((((....)))): the Tm in series [1] was determined as 54.3 °C. Further, the folding enthalpy in series [2] is -18.8 kcal/mol.

For GCGGTGCGAAAGCAGTGC ((..(((....)))..)), the Tm in series [1] was 63.6 °C. In addition, the folding enthalpy in series [2] was -23.5 kcal/mol.

On to GCGGTGCGAAAGCATAGC ((..(((....)))..)), for which the Tm in series [1] turned out to be 63.4 °C. Further, the folding enthalpy in series [2] is -25.4 kcal/mol.

For the sequence GCGGTGCGAAAGCCCGGC ((.(.((....)).).)), in series [1], the Tm worked out at 61.7 °C. In series [2], the folding enthalpy was -12.4 kcal/mol.

As to GCGGTGCGAAAGCGCAGC ((.(.((....)).).)), in series [1], the Tm amounted to 64.1 °C. Further, the folding enthalpy in series [2] is -23.4 kcal/mol.

Turning to GCGGTGGGAAACTGCCGC ((((..(....)..)))), the Tm in series [1] turned out to be 56.6 °C. Moreover, the folding enthalpy in series [2] is -41.6 kcal/mol.

With GCGGTGTCCGC ((((...)))), the Tm in series [1] stood at 58.2 °C. Further, the folding enthalpy in series [2] is -23 kcal/mol.

As to GCGGTTACCGC ((((...)))), the Tm in series [1] came to 59.2 °C. Besides, in series [2], the folding enthalpy was -28.8 kcal/mol.

With GCGGTTATCCGC ((((....)))), in series [1], the Tm stood at 59 °C. Also, in series [2], the folding enthalpy is -30 kcal/mol.

In the case of GCGGTTCGAAAGAAACGC (((.(((....))).))), the Tm in series [1] was found to be 69.1 °C. For the same sequence, the folding enthalpy in series [2] is -33.7 kcal/mol.

Regarding GCGGTTCGAAAGAACGC (((.(((....)))))), in series [1], the Tm was found to be 61.2 °C. The folding enthalpy in series [2] is -26.8 kcal/mol.

As to GCGGTTGACCGC ((((....)))), the Tm in series [1] came to 63.9 °C. Further, the folding enthalpy in series [2] is -24.7 kcal/mol.

For the sequence GCGGTTGCCGC ((((...)))), the Tm in series [1] was 56.6 °C. Also, in series [2], the folding enthalpy was -21.2 kcal/mol.

With GCGTAAAAACGC ((((....)))), the Tm in series [1] is 46.4 °C. The folding enthalpy in series [2] was -19.9 kcal/mol.

For GCGTAACGAAAGTTTCGC (((.(((....))).))), the Tm in series [1] worked out at 57 °C. Also, in series [2], the folding enthalpy was -41.3 kcal/mol.

As for GCGTAAGGAAACTTACAC (.(((((....))))).), in series [1], the Tm turned out to be 33.4 °C. Moreover, in series [2], the folding enthalpy was -18.4 kcal/mol.

In the case of GCGTAAGGAAACTTACGC (((((((....))))))), the Tm in series [1] was determined as 63.4 °C. Also, the folding enthalpy in series [2] is -44.5 kcal/mol.

Consider GCGTAAGGACGC ((((....)))), for which, in series [1], the Tm came out at 49.3 °C. Besides, the folding enthalpy in series [2] is -19.7 kcal/mol.

Turning to GCGTAAGTACGC ((((....)))), the Tm in series [1] worked out at 52.9 °C. Also, in series [2], the folding enthalpy was -23.9 kcal/mol.

As for GCGTACATACGC ((((....)))), in series [1], the Tm stood at 52.1 °C. The folding enthalpy in series [2] is -24 kcal/mol.

GCGTACCAACGC ((((....)))): the Tm in series [1] is 53.6 °C. The folding enthalpy in series [2] was -21 kcal/mol.

For GCGTACGACGC ((((...)))), in series [1], the Tm came to 53.3 °C. In addition, the folding enthalpy in series [2] was -23.8 kcal/mol.

Turning to GCGTACTAACGC ((((....)))), in series [1], the Tm stood at 53 °C. Besides, the folding enthalpy in series [2] was -27.2 kcal/mol.

For GCGTAGAACGC ((((...)))), the Tm in series [1] was 54.6 °C. The folding enthalpy in series [2] is -23.7 kcal/mol.

Turning to GCGTAGACGAAAGTCCGC (((..(((....)))))), the Tm in series [1] worked out at 53.7 °C. Besides, in series [2], the folding enthalpy is -34.9 kcal/mol.

Take GCGTAGCACGC ((((...)))): the Tm in series [1] came to 68.2 °C. In series [2], the folding enthalpy was -11 kcal/mol.

With GCGTAGCGAAAGCAAAGC ((.(.((....)).).)), the Tm in series [1] amounted to 54.5 °C. In addition, the folding enthalpy in series [2] is -14.2 kcal/mol.

For GCGTAGCGAAAGCAACGC ((((.((....)).)))), the Tm in series [1] was found to be 66.7 °C. Also, in series [2], the folding enthalpy is -21.1 kcal/mol.

Consider GCGTAGCGAAAGCAATGC ((.(.((....)).).)), for which, in series [1], the Tm was determined as 35.8 °C. The folding enthalpy in series [2] was -7.98 kcal/mol.
